FLuc inh counter: inhibits firefly luciferase, flagging false hits in luciferase inhibition screens. ATPLite firefly luciferase biochemical luminescence, 10 min. inhibition, % at 10 µM. actives 1.5% (n = 200,000). AID 1006;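 active = inhibition above about 50% when tested at 10 µM, limit read from the data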
Target sequence (P08659 whole entry, looked up): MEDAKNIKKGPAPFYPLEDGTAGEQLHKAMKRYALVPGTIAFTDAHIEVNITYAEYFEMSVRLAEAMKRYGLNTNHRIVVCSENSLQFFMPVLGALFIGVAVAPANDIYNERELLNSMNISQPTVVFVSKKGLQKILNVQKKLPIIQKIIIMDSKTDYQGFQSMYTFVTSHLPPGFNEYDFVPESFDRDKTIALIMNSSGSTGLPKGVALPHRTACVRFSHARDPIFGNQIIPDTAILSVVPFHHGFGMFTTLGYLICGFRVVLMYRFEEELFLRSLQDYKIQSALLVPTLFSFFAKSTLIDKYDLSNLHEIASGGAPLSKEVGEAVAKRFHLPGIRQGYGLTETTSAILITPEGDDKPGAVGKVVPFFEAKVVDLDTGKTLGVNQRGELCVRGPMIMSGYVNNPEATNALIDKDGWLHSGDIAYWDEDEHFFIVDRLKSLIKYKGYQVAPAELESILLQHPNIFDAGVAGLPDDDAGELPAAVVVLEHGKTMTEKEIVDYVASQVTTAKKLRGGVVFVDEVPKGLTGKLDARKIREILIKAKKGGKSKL
C8 TRAIL sens: caspase-8 TRAIL sensitization | NB7+C8 cells + TRAIL, ATPlite viability luminescence | inhibition (viability loss, TRAIL sensitization), % at 10 µM | AID 624354 | actives 1% (n = 360,000);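 active = compounds causing at least 50% loss of cell viability in the single-dose screen, relative to plate controls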
Platelet DG rel: modulates dense granule release in human platelets | human platelet-rich plasma, SFLLRN dense granule ATP release, luminescence | inhibition, %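 (compounds screened at 7.5 µM in platelet-rich plasma)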 | actives 0.22% (n = 300,000) | AID 1663;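 active = mean replicate score, as percent of positive control, at or above 50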
PPC-1+TRAIL kill: kills PPC-1 cancer cells in the presence of TRAIL; cell killing (% activity), % at 4 µM or 5 µM; AID 1443; actives 0.41% (n = 220,000); PPC-1 cells + TRAIL, ATPLite viability luminescence;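 active = cell killing above 50% in the first pass at 4 µM, then a duplicate retest at 5 µM averaging 50% or more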
FLuc act counter: firefly luciferase counter-screen for stimulation assays; AID 1027; activation factor at 10 µM; 200,000 tested, under 10 active; ATPlite luciferase biochemical, luminescence, 10 min; 0 = ATP-free wells, 1 = DMSO control;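 active = luciferase activation factor, scaled between plate controls, of at least 2 with compound at 10 µM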
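Assay system: Luciferase/luciferin reagent mix; Medium: PBS as buffer for the ATP substrate; Dosing: test compounds dosed from 2 mM stocks in 100% DMSO; Times: 10 min, room temperature; Signal: luminescence from luciferase reaction; Read-out: luciferase activation; Controls: No-ATP low control, compound-free enzyme-plus-ATP high control.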
PPC1 cytotox: kills PPC-1 cells; shares compounds with PPC-1+TRAIL kill; PPC-1 viability, ATPlite luminescence, overnight; cytotoxicity, % at 5 µM; actives 50% (n = 1,200); AID 1447;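 active = reconfirmed compounds whose average cytotoxicity reaches 50% or more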
Each line names hits and unclear results; the compound was inactive in the other large screens (follow-up assays come after a bar, where shown). In the library only some 1.6% were active in any assay of this set; here they are far more common.

O=C(/C=C/[C@H]1O[C@@H](n2ccc(=O)[nH]c2=O)[C@H](O)[C@@H]1O)NC(c1ccccc1)c1ccccc1	none (no result: FLuc inh counter, Platelet DG rel, PPC-1+TRAIL kill, FLuc act counter)
CCOC(=O)C1=CCN(S(=O)(=O)c2ccccc2Cl)C1c1cccc(Cl)c1 (stereo not drawn)	none (no result: FLuc inh counter, Platelet DG rel, PPC-1+TRAIL kill, FLuc act counter)
O=C(c1ccccc1)n1ccn(-c2ccccc2)c1=S	none
CCOc1ccc2[nH]c(S(=O)(=O)CC)nc2c1Cl	none | PPC1 cytotox inactive
Cc1ccc(S(=O)(=O)N2C[C@@H](C)[C@]3(C2)[C@H](O)[C@H](OC(=O)Nc2cccs2)C[C@H]2C(=O)N(c4ccccc4)C(=O)[C@H]23)cc1	none (no result: FLuc inh counter, Platelet DG rel, PPC-1+TRAIL kill, FLuc act counter)
Cc1cc2c(cc1C)-n1nnnc1C(N1CCN(c3ncccc3C#N)CC1)C(=O)N2 (stereo not drawn)	none (no result: FLuc inh counter, Platelet DG rel, PPC-1+TRAIL kill, FLuc act counter)
COc1ccc(N=Nc2nc3ccc(Br)cc3n2C)cc1	FLuc inh counter 84, C8 TRAIL sens 80, PPC-1+TRAIL kill 76 | PPC1 cytotox 72
COc1nc(Nc2nc3ccccc3c(=O)[nH]2)nc2ccc(C)cc12	PPC-1+TRAIL kill 51 (no result: FLuc inh counter, FLuc act counter) | PPC1 cytotox 51
COc1ccc(N=Nc2ccc(O)c3ncccc23)cc1	none (no result: FLuc inh counter, FLuc act counter) | PPC1 cytotox inactive
CCC(C)c1ccc(-c2cc(C(=O)OCC(=O)Nc3cc(C)on3)c3ccccc3n2)cc1 (stereo not drawn)	C8 TRAIL sens 83, PPC-1+TRAIL kill 83 | PPC1 cytotox 80
C[C@H]1COc2cc(N3CCC[C@H]3CO)ccc2S(=O)(=O)N1	none (no result: FLuc inh counter, Platelet DG rel, PPC-1+TRAIL kill, FLuc act counter)
Cn1c(NCCc2ccncc2)nc2cc(-c3cccc(C(F)(F)F)c3)sc2c1=O	none (no result: FLuc inh counter, Platelet DG rel, PPC-1+TRAIL kill, FLuc act counter)
Cc1cccc(C(=O)n2c(=S)nc3ccccn32)c1	FLuc inh counter 91, C8 TRAIL sens 74, PPC-1+TRAIL kill 70 | PPC1 cytotox 70
CC(=O)C1=CCC(c2ccc(Cl)cc2)N(S(=O)(=O)c2ccccc2)C1 (stereo not drawn)	none (no result: FLuc inh counter, Platelet DG rel, PPC-1+TRAIL kill, FLuc act counter)
Cc1nc2ccc(-c3nc4ccccc4[nH]3)cc2[nH]1	FLuc inh counter 77 | PPC1 cytotox inactive
Cc1ccc(C(=O)n2c(=S)nc3ccccn32)cc1	FLuc inh counter 96, PPC-1+TRAIL kill 91 (no result: C8 TRAIL sens) | PPC1 cytotox 90
Cc1nn(-c2ccccc2)c(C)c1/C=N\N1CCN(c2ccc(Cl)cc2)CC1	none | PPC1 cytotox inactive
Cc1cccc(N=C2NN=C(c3ccc4c(c3)OCCO4)CS2)c1	FLuc inh counter 81 | PPC1 cytotox inactive
Cc1ccc(-c2nc3ccccc3[nH]2)cn1	none (no result: FLuc inh counter, PPC-1+TRAIL kill, FLuc act counter)
O=C(Nc1ccc([N+](=O)[O-])cc1)C(c1ccccc1)c1ccccc1	none (no result: FLuc inh counter, Platelet DG rel, PPC-1+TRAIL kill, FLuc act counter)
O=C(c1ccccc1)n1c(=S)nc2ccccn21	FLuc inh counter 94, C8 TRAIL sens 84, PPC-1+TRAIL kill 72 | PPC1 cytotox 74
COc1ccc(Cc2c(-c3ccccc3)nc3ccc(Br)cn23)c(C)c1	none (no result: FLuc inh counter, Platelet DG rel, PPC-1+TRAIL kill, FLuc act counter)
O=C(CCNc1ccc(F)cc1)c1ccco1	none | PPC1 cytotox inactive
CCc1ccc(CCC(=O)N2CCN(S(=O)(=O)c3ccc(Br)cc3)CC2)cc1	none (no result: FLuc inh counter, Platelet DG rel, PPC-1+TRAIL kill, FLuc act counter)
COC(=O)Cn1c(O)c(N=NC(=O)c2ccc3c(c2)OCO3)c2ccccc21	FLuc inh counter 76, C8 TRAIL sens 61 | PPC1 cytotox inactive
Cc1nc2cc(NCc3nc4ccccc4n3Cc3ccccc3)ccc2n1C	FLuc inh counter 87, PPC-1+TRAIL kill 61 | PPC1 cytotox 63
CCOc1cc(S(=O)(=O)NCc2ccccc2)ccc1F	none | PPC1 cytotox inactive
Cc1cccc(N=C2NN=C(c3c(C)[nH]c4ccccc34)CS2)c1	none
Cc1cccc(C)c1NC(=O)C1(C)CSCC(=O)N1CCc1ccc(O)cc1 (stereo not drawn)	none (no result: FLuc inh counter, Platelet DG rel, PPC-1+TRAIL kill, FLuc act counter)
CNc1cncc(-c2ccc(OC)cc2OC)n1	none (no result: FLuc inh counter, Platelet DG rel, PPC-1+TRAIL kill, FLuc act counter)
CCOC(=O)C1(C)CCCN(C(=O)c2cccc(C(F)(F)F)c2)C1 (stereo not drawn)	none (no result: FLuc inh counter, Platelet DG rel, PPC-1+TRAIL kill, FLuc act counter)
c1ccc2nc(-c3nc4ccccc4[nH]3)ccc2c1	FLuc inh counter 94, C8 TRAIL sens 90, Platelet DG rel 83, PPC-1+TRAIL kill 87 | PPC1 cytotox 84
Cc1nn(-c2ccccc2)c(C)c1/C=N/n1cnnc1	none
COc1ccc(-c2n(CC(=O)OC3CC(C)CCC3C(C)C)c3ccccc3[n+]2C)cc1 (stereo not drawn)	none | PPC1 cytotox 52
CCc1nc2c(OCc3cc(Cl)cc(Cl)c3)cccn2c1N(C=O)Cc1ccc(OC)cc1	none (no result: FLuc inh counter, Platelet DG rel, PPC-1+TRAIL kill, FLuc act counter)
O=c1[nH]c(-c2ccncc2)nc2ccccc12	none

Source: PubChem (several laboratories)
